Drawing on ChEMBL document CHEMBL1148321, “New series of morpholine and 1,4-oxazepane derivatives as dopamine D4 receptor ligands: synthesis and 3D-QSAR model” (J Med Chem, 2004), this text covers Ki and Activity for 41 molecules.

Calls of active or inactive are those of the source. No cut-off for these calls is given here.

In experiment [1] the target is T1, D(4) dopamine receptor (Homo sapiens, UniProt P21917).
T1 sequence (P21917 whole entry): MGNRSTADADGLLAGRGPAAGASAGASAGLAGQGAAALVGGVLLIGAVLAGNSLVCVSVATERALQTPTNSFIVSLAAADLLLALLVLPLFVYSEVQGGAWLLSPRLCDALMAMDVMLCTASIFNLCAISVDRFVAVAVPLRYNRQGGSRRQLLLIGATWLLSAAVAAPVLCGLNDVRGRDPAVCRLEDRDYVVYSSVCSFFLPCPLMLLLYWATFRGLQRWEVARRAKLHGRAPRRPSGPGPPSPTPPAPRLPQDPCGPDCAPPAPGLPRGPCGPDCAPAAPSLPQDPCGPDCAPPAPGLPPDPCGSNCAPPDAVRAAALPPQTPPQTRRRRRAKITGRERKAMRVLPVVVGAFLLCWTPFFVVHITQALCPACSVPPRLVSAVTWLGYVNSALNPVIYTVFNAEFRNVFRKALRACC
Put plainly: In vitro ability of compound to inhibit binding of [3H]spiperone to human Dopamine receptor D4.

Experiment [2] deals with D(2) dopamine receptor (Homo sapiens) (UniProt P14416). Put plainly: Compound was tested for its affinity towards human Dopamine receptor D2 at 10 uM; No affinity was observed.
Sequence of D(2) dopamine receptor (Homo sapiens) (P14416 whole entry): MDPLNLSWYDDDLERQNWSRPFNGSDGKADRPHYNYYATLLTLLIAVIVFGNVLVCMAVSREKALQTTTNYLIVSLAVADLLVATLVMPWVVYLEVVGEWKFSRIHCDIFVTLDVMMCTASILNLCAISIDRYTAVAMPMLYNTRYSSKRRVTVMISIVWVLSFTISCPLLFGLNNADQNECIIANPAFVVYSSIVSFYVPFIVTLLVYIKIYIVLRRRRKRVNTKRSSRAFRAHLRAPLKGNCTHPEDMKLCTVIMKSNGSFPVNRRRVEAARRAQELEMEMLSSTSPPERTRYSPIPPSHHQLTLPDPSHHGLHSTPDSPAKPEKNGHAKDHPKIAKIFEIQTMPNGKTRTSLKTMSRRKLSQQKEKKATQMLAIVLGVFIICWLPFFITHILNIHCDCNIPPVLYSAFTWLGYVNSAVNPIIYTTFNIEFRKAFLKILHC
Experiment [3] concerns the target T1, D(4) dopamine receptor. Put plainly: In vitro ability to inhibit binding of [3H]spiperone to human recombinant Dopamine receptor D4.2 expressed on CHO cells. The class given is cell-based. Put shortly: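 Frozen membranes from CHO cells transfected with human D4.2, stored at -80 C, were thawed and diluted in 50 mM Tris-HCl pH 7.4 with 120 mM NaCl, 5 mM KCl, 5 mM MgCl2 and 1 mM EDTA. They were incubated with [3H]spiperone (0.5 nM final) for 60 min at 25 C, with haloperidol defining nonspecific binding. Samples were filtered on PEI-presoaked GF/C filters, washed with cold Tris/NaCl, and counted by scintillation.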

As a reminder, the Ki is a dissociation constant, usually derived from enzyme kinetics or from competition with a known ligand. In the case of `COc1cc(Cl)ccc1OC[C@@H]1CN(Cc2ccc(Cl)cc2)CCO1`, the Ki on D(4) dopamine receptor [1] came to 2.8 nM. For the same molecule, the result in experiment [2] was inactive.

At D(4) dopamine receptor [1], `COc1ccc([N+](=O)[O-])cc1OCC1CN(Cc2ccc(Cl)cc2)CCCO1` (stereo unspecified) had a Ki of 400 nM. Further, the outcome in experiment [2] was inactive.

On D(4) dopamine receptor [1], `COc1ccccc1OCC1CN(Cc2cccc(Cl)c2)CCO1` (stereo unspecified) displayed a Ki of 650 nM. Also, in experiment [2], the result was inactive.

`COc1cc(Cl)ccc1OCC1CN(Cc2ccc(Cl)cc2)CCO1` (racemic) displayed a Ki at D(4) dopamine receptor [1] of 4.4 nM. Also, the outcome in experiment [2] was inactive.

Molecule `CCOc1cc(Cl)ccc1OCC1CN(Cc2ccc(Cl)cc2)CCCO1` (stereo unspecified) came in with a Ki at D(4) dopamine receptor [1] of 7 nM. Further, the result in experiment [2] was inactive.

Turning to `CCOc1ccccc1OCC1CN(Cc2ccc(Cl)cc2Cl)CCO1` (stereo unspecified), the Ki at D(4) dopamine receptor [1] was 290 nM. The result in experiment [2] was inactive.

On D(4) dopamine receptor [1], `CCOc1ccc(Cl)cc1OCC1CN(Cc2ccc(Cl)cc2)CCCO1` (stereo unspecified) returned a Ki of 9.3 nM. Besides, the result in experiment [2] was inactive.

Turning to `Cc1ncccc1OCC1CN(Cc2ccc(Cl)cc2)CCCO1` (stereo unspecified), the Ki at D(4) dopamine receptor [1] came to 83 nM. The outcome in experiment [2] was inactive.

On to `COc1cc(I)ccc1OCC1CN(Cc2ccccc2)CCO1` (stereo unspecified), for which the affinity at D(4) dopamine receptor [1], expressed as Ki, was 430 nM. Moreover, the result in experiment [2] was inactive.

On D(4) dopamine receptor [1], `COc1ccccc1OCC1CN(Cc2ccc(Cl)cc2)CCO1` (stereo unspecified) yielded a Ki of 32 nM. In experiment [2], the result was inactive.

In turn, `COc1ccccc1OCC1CN(Cc2ccc(Cl)c(Cl)c2)CCO1` (stereo unspecified) returned a Ki on D(4) dopamine receptor [1] of 32 nM. Further, the result in experiment [2] was inactive.

On to `COc1ccc([N+](=O)[O-])cc1OCC1CN(Cc2ccc(Cl)cc2)CCO1` (stereo unspecified), for which the Ki at D(4) dopamine receptor [1] was determined as 23 nM. Also, the outcome in experiment [2] was inactive.

Molecule `COc1ccc(N)cc1OCC1CN(Cc2ccc(Cl)cc2)CCO1` (stereo unspecified) returned a Ki on D(4) dopamine receptor [1] of 100 nM. Further, in experiment [2], the result was inactive.

In turn, `COc1ccccc1SCC1CN(Cc2ccc(Cl)cc2)CCO1` (stereo unspecified) displayed an inhibition constant Ki on D(4) dopamine receptor [1] of 61 nM. Besides, in experiment [2], the outcome was inactive.

`CCOc1ccccc1OCC1CN(Cc2ccc(Cl)cc2)CCO1` (stereo unspecified) yielded an inhibition constant Ki on D(4) dopamine receptor [1] of 13 nM. Besides, the result in experiment [2] was inactive.

As for `CCOc1ccccc1OCC1CN(Cc2ccc(F)cc2)CCO1` (stereo unspecified), the affinity at D(4) dopamine receptor [1], expressed as Ki, was 180 nM. In experiment [2], the outcome was inactive.

At D(4) dopamine receptor [1], `COc1ccccc1OCC1CN(Cc2ccc(C(F)(F)F)cc2)CCO1` (stereo unspecified) registered a Ki of 61 nM. Besides, the outcome in experiment [2] was inactive.

`CCOc1cc(Cl)ccc1OCC1CN(Cc2ccc(Cl)cc2)CCO1` (stereo unspecified) registered a Ki at D(4) dopamine receptor [1] of 13 nM. Besides, the outcome in experiment [2] was inactive.

In the case of `COc1ccccc1OCC1CN(Cc2ccccc2)CCO1` (stereo unspecified), on D(4) dopamine receptor [3], the Ki stood at 850 nM. The result in experiment [2] was inactive.

With `COc1cc(Cl)ccc1OC[C@H]1CN(Cc2ccc(Cl)cc2)CCO1`, affinity at D(4) dopamine receptor [1] was put at a Ki of 1600 nM. Moreover, the outcome in experiment [2] was inactive.

On D(4) dopamine receptor [1], `CC(C)Oc1ccccc1OCC1CN(Cc2ccc(Cl)cc2)CCO1` (stereo unspecified) came in with a Ki of 46 nM. In addition, the outcome in experiment [2] was inactive.

In the case of `COc1ccc(Cl)cc1NCC1CN(Cc2ccc(Cl)cc2)CCO1` (stereo unspecified), the affinity on D(4) dopamine receptor [1], expressed as Ki, was 4.5 nM. Moreover, in experiment [2], the result was inactive.

As to `Clc1ccc(CN2CCOC(COc3ccc(Cl)c4cccnc34)C2)cc1` (stereo unspecified), affinity at D(4) dopamine receptor [1] was put at a Ki of 40 nM. Also, the result in experiment [2] was inactive.

At D(4) dopamine receptor [1], `COc1ccccc1/C=C/C1CN(Cc2ccc(Cl)cc2)CCO1` (stereo unspecified) had a Ki of 200 nM. Further, in experiment [2], the outcome was inactive.

With `Oc1cc(Cl)ccc1NCC1CN(Cc2ccc(Cl)cc2)CCO1` (stereo unspecified), the Ki on D(4) dopamine receptor [1] worked out at 5.4 nM. For the same molecule, the result in experiment [2] was inactive.

On D(4) dopamine receptor [1], `COc1ccc(C(F)(F)F)cc1OCC1CN(Cc2ccc(Cl)cc2)CCO1` (stereo unspecified) registered a Ki of 250 nM. In addition, the result in experiment [2] was inactive.

Molecule `CC(=O)c1ccc(Cl)cc1OCC1CN(Cc2ccc(Cl)cc2)CCCO1` (stereo unspecified) yielded a Ki at D(4) dopamine receptor [1] of 5.5 nM. For the same molecule, the outcome in experiment [2] was inactive.

As to `CCOc1ccccc1OCC1CN(Cc2ccc(Cl)cc2)CCCO1` (stereo unspecified), on D(4) dopamine receptor [1], the affinity corresponds to a Ki of 4.9 nM. Moreover, the result in experiment [2] was inactive.

Consider `COc1ccc(Cl)cc1OCC1CN(Cc2ccccc2)CCO1` (stereo unspecified), for which the affinity at D(4) dopamine receptor [1] corresponds to a Ki of 70 nM. For the same molecule, the outcome in experiment [2] was inactive.

In turn, `COc1ccccc1CCC1CN(Cc2ccc(Cl)cc2)CCO1` (stereo unspecified) yielded a Ki at D(4) dopamine receptor [1] of 29 nM. In addition, the result in experiment [2] was inactive.

`CCOc1ccccc1OCC1CN(Cc2ccc([N+](=O)[O-])cc2)CCO1` (stereo unspecified) came in with a Ki at D(4) dopamine receptor [1] of 35 nM. Besides, in experiment [2], the result was inactive.

On to `COCCOc1ccccc1OCC1CN(Cc2ccc(Cl)cc2)CCO1` (stereo unspecified), for which the affinity at D(4) dopamine receptor [1], expressed as Ki, was 52 nM. For the same molecule, in experiment [2], the result was inactive.

Consider `CCCc1ccccc1OCC1CN(Cc2ccc(Cl)cc2)CCO1` (stereo unspecified), for which the Ki on D(4) dopamine receptor [1] amounted to 32 nM. Further, in experiment [2], the outcome was inactive.

`COc1cc(Cl)cc(OCC2CN(Cc3ccccc3)CCO2)c1` (stereo unspecified): the outcome in experiment [2] was inactive.

`COc1ccc(F)cc1OCC1CN(Cc2ccc(Cl)cc2)CCO1` (stereo unspecified): affinity at D(4) dopamine receptor [1] was put at a Ki of 30 nM. The result in experiment [2] was inactive.

On to `COc1cc(C(=O)NC2CC2)c(Cl)cc1OCC1CN(Cc2ccc(Cl)cc2)CCO1` (stereo unspecified), for which the affinity at D(4) dopamine receptor [1] corresponds to a Ki of 150 nM. Also, the result in experiment [2] was inactive.

The molecule `CCOc1cc(C#N)ccc1OCC1CN(Cc2ccc(Cl)cc2)CCO1` (stereo unspecified) returned an inhibition constant (Ki) at D(4) dopamine receptor [1] of 40 nM. Moreover, in experiment [2], the result was inactive.

In turn, `CCOc1ccc(Cl)cc1OCC1CN(Cc2ccc(Cl)cc2)CCO1` (stereo unspecified) returned a Ki at D(4) dopamine receptor [1] of 2.9 nM. Moreover, the outcome in experiment [2] was inactive.

Turning to `CCOc1cc(I)ccc1OCC1CN(Cc2ccc(Cl)cc2)CCO1` (stereo unspecified), the Ki on D(4) dopamine receptor [1] worked out at 24 nM. Further, the result in experiment [2] was inactive.

`COc1cc(Cl)ccc1OCC1CN(Cc2ccc(Br)cc2)CCCO1` (stereo unspecified) showed a Ki at D(4) dopamine receptor [1] of 2 nM. In addition, the outcome in experiment [2] was inactive.

Molecule `COc1cccc(OCC2CN(Cc3ccc(Cl)cc3)CCO2)c1OC` (stereo unspecified) displayed a Ki on D(4) dopamine receptor [1] of 1000 nM. Moreover, the outcome in experiment [2] was inactive.
